Drawing on ChEMBL document CHEMBL1671862, “Impact of nucleoside reverse transcriptase inhibitors on mitochondrial DNA and RNA in human skeletal muscle cells” (Antimicrob Agents Chemother, 2008), this text covers Activity and Ratio for 5 compounds.

What all share (assay type): tissue-based, Muscle tissue
Data set [1] can be described thus: Cytotoxicity against human skeletal muscle Myoblast at 100 uL on day 5 by WST-1 assay. The method, boiled down:
(§1)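 After 5 days of NRTI treatment at Cmax levels, 100 μl WST-1 reagent was added per well and incubated 1 h at 37°C, 5% CO2. Supernatant absorbance was read at 450 nm in duplicate. Results are the ratio of treated to untreated wells, run in triplicate.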

Data set [2] is described as follows: Cytotoxicity against human skeletal muscle Myoblast assessed as change in MTCYB mitochondrial RNA level on day 2 by RT-PCR relative to untreated control. A digest of the protocol:
(§2)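 Proliferating human skeletal muscle myoblasts were treated from 20-30% confluence in growth medium, with NRTIs dissolved in sterile water. Doses were plasma Cmax levels (ddI 11.8, d4T 3.6, AZT 7.1, 3TC 8.3, ABV 3.0 μmol), given singly or as combinations. Controls got medium only, and medium was renewed every 2 days at 37°C, 5% CO2. Real-time RT-PCR copies were normalized to G6PDH and expressed relative to untreated cells. Five repeats.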

Data set [3] in a line: Cytotoxicity against human skeletal muscle Myoblast assessed as change in Tfam mitochondrial RNA level on day 2 by RT-PCR relative to untreated control. A digest of the protocol:
as §2

Data set [4] in a line: Cytotoxicity against human skeletal muscle Myoblast assessed as change in POLG mitochondrial RNA level on day 5 by RT-PCR relative to untreated control. The method, boiled down:
as §2

Data set [5] in a line: Cytotoxicity against human skeletal muscle Myoblast assessed as increase in mitochondrial DNA on day 2 by RT-PCR relative to untreated control. A digest of the protocol:
(§3)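 Myoblasts were treated from 20-30% confluence with NRTIs at plasma Cmax levels (ddI 11.8, d4T 3.6, AZT 7.1, 3TC 8.3, ABV 3.0 μmol), singly or combined. Medium was changed every 2 days at 37°C, 5% CO2, and cells were harvested on day 2 or 5. mtDNA and nDNA were measured by LightCycler real-time PCR in duplicate. The mtDNA:nDNA ratio is expressed relative to untreated cells. Five repeats.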

A short description of data set [6]: Cytotoxicity against human skeletal muscle Myoblast assessed as change in Tfam mitochondrial RNA level on day 5 by RT-PCR relative to untreated control. A digest of the protocol:
as §2

The nature of data set [7]: Cytotoxicity against human skeletal muscle Myotube assessed as change in Tfam mitochondrial RNA level on day 5 by RT-PCR relative to untreated control. A digest of the protocol:
(§4)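 Myoblasts at 70-80% confluence were differentiated into myotubes for 72 h in alpha-MEM with 10% FCS and penicillin/streptomycin. They were then treated with NRTIs at plasma Cmax levels (ddI 11.8, d4T 3.6, AZT 7.1, 3TC 8.3, ABV 3.0 μmol) for 5 days at 37°C, 5% CO2, with medium renewed every 2 days. mtDNA:nDNA, or RNA:G6PDH copies by real-time PCR, is expressed relative to untreated cells. Five repeats.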

Data set [8] is described as follows: Cytotoxicity against human skeletal muscle Myoblast assessed as change in POLG mitochondrial RNA level on day 2 by RT-PCR relative to untreated control. A digest of the protocol:
as §2

Data set [9] can be described thus: Cytotoxicity against human skeletal muscle Myoblast assessed as increase in mitochondrial DNA on day 5 by RT-PCR relative to untreated control. A digest of the protocol: as §3
Data set [10] is described as follows: Cytotoxicity against human skeletal muscle Myotube at 100 uL on day 5 by WST-1 assay. The method, boiled down: as §1
A short description of data set [11]: Cytotoxicity against human skeletal muscle Myoblast assessed as change in MTCO3 mitochondrial RNA level on day 2 by RT-PCR relative to untreated control. The method, boiled down: as §2
Data set [12] is described as follows: Cytotoxicity against human skeletal muscle Myotube assessed as change in POLG mitochondrial RNA level on day 5 by RT-PCR relative to untreated control. A digest of the protocol: as §4
Data set [13] can be described thus: Cytotoxicity against human skeletal muscle Myoblast assessed as decrease in mitochondrial DNA on day 5 by RT-PCR relative to untreated control. The method, boiled down:
as §3

Data set [14] is described as follows: Cytotoxicity against human skeletal muscle Myoblast assessed as decrease in MTCYB mitochondrial RNA level on day 5 by RT-PCR relative to untreated control. A digest of the protocol: as §2
Data set [15] can be described thus: Cytotoxicity against human skeletal muscle Myoblast assessed as decrease in mitochondrial DNA on day 2 by RT-PCR relative to untreated control. The method, boiled down:
as §3

Data set [16] in a line: Cytotoxicity against human skeletal muscle Myotube assessed as decrease in mitochondrial DNA on day 5 by RT-PCR relative to untreated control. A digest of the protocol:
as §4

Data set [17] can be described thus: Cytotoxicity against human skeletal muscle Myotube assessed as decrease in MTCYB mitochondrial RNA level on day 5 by RT-PCR relative to untreated control. The method, boiled down: as §4
The nature of data set [18]: Cytotoxicity against human skeletal muscle Myotube assessed as decrease in MTCO3 mitochondrial RNA level on day 5 by RT-PCR relative to untreated control. A digest of the protocol:
as §4

Turning to `Nc1nc(NC2CC2)c2ncn([C@H]3C=C[C@@H](CO)C3)c2n1.Nc1nc(NC2CC2)c2ncn([C@H]3C=C[C@@H](CO)C3)c2n1.O=S(=O)(O)O` [ABACAVIR SULFATE], the Activity entry in data set [1], in [2], in [3], in data set [4], in data set [6] and in data set [7] was “Non-toxic” each time. The Activity entry in data set [8], in data set [10], in data set [11] and in data set [12] was “Non-toxic” in each case. Further, the Ratio in data set [5] came out at 1.19; in data set [9], 1.07.

As for `O=c1[nH]cnc2c1ncn2[C@H]1CC[C@@H](CO)O1` [DIDANOSINE], the Activity entry in data set [1], in data set [2], in data set [3], in [4], in data set [6] and in data set [7] was “Non-toxic” in each case. Also, the Activity entry in data set [8], in [10], in data set [11] and in data set [12] was “Non-toxic” in each case. The Ratio in data set [13] is recorded as 0.22; in data set [14], 0.51; in data set [15], 0.51; in [16], 0.5; in data set [17] it was 0.66.

Take `Nc1ccn([C@@H]2CS[C@H](CO)O2)c(=O)n1` [LAMIVUDINE]: the Activity result in data set [1], in data set [2], in [3], in data set [4], in data set [6] and in data set [7] was “Non-toxic” each time. The Activity result in data set [8], in [10], in [11] and in data set [12] was “Non-toxic” throughout. Moreover, the figures for the Ratio in data set [5] and in data set [9] were 1.16 and 0.94, respectively.

Turning to `Cc1cn([C@H]2C=C[C@@H](CO)O2)c(=O)[nH]c1=O` [STAVUDINE], the Activity result in data set [1], in [2], in [3], in data set [4], in data set [6] and in data set [7] was “Non-toxic” in each case. In addition, the Activity result in [8], in data set [10], in data set [11] and in [12] was “Non-toxic” in each case. The Ratio in [5] is reported as 1.2; in [18], 0.69; in data set [9], 0.98.

On to `Cc1cn([C@H]2C[C@H](N=[N+]=[N-])[C@@H](CO)O2)c(=O)[nH]c1=O` [ZIDOVUDINE], for which the Activity entry in [1], in data set [2], in data set [3], in data set [4], in data set [6] and in data set [7] was “Non-toxic” in each case. The Activity entry in data set [8], in data set [10], in [11] and in data set [12] was “Non-toxic” in each case. Besides, the results for the Ratio in data set [5] and in data set [9] were 1.45 and 1.14, respectively.
